Test results taken from ChEMBL document CHEMBL5344428, “Discovery, Crystallographic Studies, and Mechanistic Investigations of Novel Phenylalanine Derivatives Bearing a Quinazolin-4-one Scaffold as Potent HIV Capsid Modulators” (J Med Chem, 2023).

Key:
[1] = Selectivity ratio of EC50 for antiviral activity against HIV1 IIIB infected in human MT4 cells to EC50 for antiviral activity against HIV2 ROD infected in human MT4 cells; assay type: toxicity, cell-based
In short: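 Ratio is EC50 against HIV-1 IIIB divided by EC50 against HIV-2 ROD. Both EC50 values come from MTT-read protection of infected MT-4 cells.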

[2] = Selectivity index, ratio of CC50 for cytotoxicity against human MT4 cells to EC50 for antiviral activity against HIV1 IIIB infected in human MT4 cells; assay type: toxicity, cell-based; conditions: read-out: Ratio CC50/EC50
In short: (§1)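 SI is CC50 divided by EC50. CC50 comes from MTT viability of uninfected MT-4 cells. EC50 comes from MTT-read protection of MT-4 cells infected with HIV-1 IIIB or HIV-2 ROD. Each value was run in at least triplicate.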

[3] = system: Human immunodeficiency virus 1; assay: Antiviral activity against HIV1 IIIB infected in human MT4 cells assessed as reduction in virus induced cytopathic effect measured after 5 days by MTT assay; assay type: functional, organism-based; conditions: Human immunodeficiency virus 1, IIIB, MT4, 120 h
In short: (§2)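 MT-4 cells were infected with HIV-1 IIIB or HIV-2 ROD, and cell viability was read by MTT. […] Each value was run in at least triplicate and averaged from at least three independent experiments.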

[4] = system: Human immunodeficiency virus 2; assay: Antiviral activity against HIV2 ROD infected in human MT4 cells assessed as reduction in virus induced cytopathic effect measured after 5 days by MTT assay; assay type: functional, organism-based; conditions: Human immunodeficiency virus 2, ROD, MT4, 120 h; in short: as §2
[5] = Cytotoxicity against human MT4 cells assessed as reduction in cell viability incubated for 5 days by MTT assay; assay type: toxicity, cell-based; conditions: MT4 cells, time 5 day
In short: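 Uninfected MT-4 cells were exposed to compound, and viability was read by the MTT method. […] Each value was run in at least triplicate and averaged from at least three independent experiments.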

[6] = Selectivity index, ratio of CC50 for cytotoxicity against human MT4 cells to EC50 for antiviral activity against HIV2 ROD infected in human MT4 cells; assay type: toxicity, cell-based; conditions: read-out: Ratio CC50/EC50; in short: as §1

Row | Structure (SMILES) | Ratio EC50 [1] | selectivity ratio [2] | EC50 [3] [µM] | EC50 [4] [µM] | CC50 at 120 h [5] [µM] | selectivity ratio [6]
1 | COc1ccc(N(C)C(=O)[C@H](Cc2cc(F)cc(F)c2)NC(=O)CN2CCN(C(=O)Cc3c[nH]c4ccc(F)cc34)CC2=O)cc1 | 1.16 | 2.78 | 5.89 | 5.07 | 16.4 | 3.23
2 | COc1ccc(-n2c(SCCCN3CCOCC3)nnc2[C@H](Cc2ccccc2)NC(=O)Cc2c(C)[nH]c3ccccc23)cc1 | 0.16 | 83 | 0.59 | 3.73 |  | 13
3 | COc1ccc(N(C)C(=O)[C@H](Cc2ccccc2)NC(=O)CN2CCN(C(=O)c3ccc(NC(=O)C(F)(F)F)cc3)CC2=O)cc1 | 10.54 | > 1.24 |  | 15 | > 195 | > 13.1
4 | COc1ccc(N(C)C(=O)[C@H](Cc2ccccc2)NC(=O)CN2CCN(C(=O)Cc3c[nH]c4ccc(Br)cc34)CC2=O)cc1 |  | < 1 | > 16.4 | > 16.4 | 16.4 | < 1
5 | COc1ccc(-n2c(SCCC(F)(F)F)nnc2[C@H](Cc2ccccc2)NC(=O)Cc2c(C)[nH]c3ccccc23)cc1 | < 0.09 | 11 | 2.87 | > 30.8 | 30.8 | 
6 | COc1ccc(N(C)C(=O)[C@H](Cc2cc(F)cc(F)c2)NC(=O)CN(Cc2ccc(F)cc2)C(=O)Cc2cccc3ccccc23)cc1 | > 32.6 |  |  | 5.87 | > 191 | > 33
7 | COc1ccc(N(C)C(=O)[C@H](Cc2ccccc2)NC(=O)Cn2ccc(NC(=O)c3ccc(F)cc3)cc2=O)cc1 | > 2.15 |  | > 34.8 | 16.2 | 34.8 | 2.15
8 | COc1ccc(N(C)C(=O)[C@H](Cc2ccccc2)NC(=O)Cn2ccc(NC(=O)c3ccc([N+](=O)[O-])cc3)cc2=O)cc1 |  |  | > 31.9 | > 31.9 | 31.9 | 
9 | COc1ccc(N(C)C(=O)[C@H](Cc2ccccc2)NC(=O)CN2CCN(C(=O)c3ccc(NS(C)(=O)=O)cc3)CC2=O)cc1 | < 0.96 | > 1.05 |  |  | > 201 | 
10 | COc1ccc(-n2c(SCc3ccncc3)nnc2[C@H](Cc2ccccc2)NC(=O)Cc2c(C)[nH]c3ccccc23)cc1 | 0.68 | 9 | 2.89 | 4.27 |  | 6
11 | COc1ccc(N(C)C(=O)[C@H](Cc2cc(F)cc(F)c2)NC(=O)CN2CCN(C(=O)c3ccc(NC(C)=O)cc3)CC2=O)cc1 | 0.92 | 1.11 |  |  | 196 | 1.02
12 | COc1ccc(N(C)C(=O)[C@H](Cc2ccccc2)NC(=O)CN2CCN(C(=O)c3ccc(NC(C)=O)cc3)CC2=O)cc1 | 1.1 | > 1.05 |  |  | > 213 | > 1.16
13 | COc1ccc(N(C)C(=O)[C@H](Cc2cc(F)cc(F)c2)NC(=O)CN2CCN(C(=O)Cc3c[nH]c4ccc(O)cc34)CC2=O)cc1 |  | < 1 |  | 49.6 | 132 | 2.65
14 | COC(=O)C(C)(C)Sc1nnc([C@H](Cc2ccccc2)NC(=O)Cc2c(C)[nH]c3ccccc23)n1-c1ccc(OC)cc1 | 0.13 | 8 | 2.88 | > 22.6 | 22.6 | 
15 | COc1ccc(-n2c(SCc3cccnc3)nnc2[C@H](Cc2ccccc2)NC(=O)Cc2c(C)[nH]c3ccccc23)cc1 | < 0.38 | 8 | 2.99 | > 7.81 | 24 | 
16 | COc1ccc(N(C)C(=O)[C@H](Cc2ccccc2)NC(=O)CN2CCN(C(=O)c3ccc(NC(=O)C4CC4)cc3)CC2=O)cc1 | > 11.15 | < 1 |  | 15 | 168 | 11.2
17 | COc1ccc(N(C)C(=O)[C@H](Cc2cc(F)cc(F)c2)NC(=O)CN2CCN(C(=O)Cc3c[nH]c4ccc(Br)cc34)CC2=O)cc1 |  | < 1 | > 3.15 | > 3.15 | 3.15 | < 1
18 | O=C(CN1CCN(S(=O)(=O)c2ccc([N+](=O)[O-])cc2)CC1)N[C@@H](Cc1ccccc1)c1nc2ccccc2c(=O)n1-c1ccc(S(=O)(=O)N2CCS(=O)(=O)CC2)cc1 |  | > 11.5 | 12.6 | 0.73 | > 145 | > 198
19 | COc1ccc(N(C)C(=O)[C@H](Cc2ccccc2)NC(=O)CN2CCN(C(=O)Cc3c[nH]c4ccc(O)cc34)CC2=O)cc1 | 1.06 | > 1.06 |  |  | > 209 | > 1.12

Row | Structure (SMILES) | Ratio EC50 [1] | selectivity ratio [2] | EC50 [3] [µM] | EC50 [4] [µM] | CC50 at 120 h [5] [µM] | selectivity ratio [6]
20 | COc1ccc(N(C)C(=O)[C@H](Cc2ccccc2)NC(=O)Cn2ccc(NC(=O)c3ccc(N)cc3)cc2=O)cc1 | > 11.04 |  |  | 17.1 | 189 | 11
21 | COc1ccc(N(C)C(=O)[C@H](Cc2cc(F)cc(F)c2)NC(=O)CN(Cc2ccc(C#N)cc2)C(=O)Cc2cccc3ccccc23)cc1 | 82.32 |  | > 189 | 2.3 | > 189 | > 82
22 | COc1ccc(-n2c(SCCC3CCCCC3)nnc2[C@H](Cc2ccccc2)NC(=O)Cc2c(C)[nH]c3ccccc23)cc1 |  |  |  |  | > 206 | 
23 | COc1ccc(N(C)C(=O)[C@H](Cc2ccccc2)NC(=O)Cn2ccc(NC(=O)c3ccc4ccccc4c3)cc2=O)cc1 |  |  | > 27.6 | > 27.6 | 27.6 | 
24 | COc1ccc(N(C)C(=O)[C@H](Cc2cc(F)cc(F)c2)NC(=O)CN2CCN(C(=O)c3ccc(NS(C)(=O)=O)cc3)CC2=O)cc1 | 0.88 | > 1.18 |  |  | > 190 | > 1.04
25 | COc1ccc(N(C)C(=O)[C@H](Cc2cc(F)cc(F)c2)NC(=O)CN(CC2CCCCC2)C(=O)Cc2c[nH]c3ccc(Br)cc23)cc1 |  | < 1 | > 17.6 | > 17.6 | 17.6 | < 1
26 | COc1ccc(-n2c(SCCN3CCOCC3)nnc2[C@H](Cc2ccccc2)NC(=O)Cc2c(C)[nH]c3ccccc23)cc1 | 0.16 | 103 | 0.79 | 4.98 |  | 16
27 | COc1ccc(-n2c(SCC#N)nnc2[C@H](Cc2ccccc2)NC(=O)Cc2c(C)[nH]c3ccccc23)cc1 | 0.22 | 163 | 0.59 | 2.69 |  | 36
28 | COc1ccc(N(C)C(=O)[C@H](Cc2cc(F)cc(F)c2)NC(=O)CN(Cc2ccccc2)C(=O)Cc2ccc3ccccc3c2)cc1 |  | < 1 |  | > 18.9 | 176 | < 1
29 | COc1ccc(-n2c(SCCF)nnc2[C@H](Cc2ccccc2)NC(=O)Cc2c(C)[nH]c3ccccc23)cc1 | 0.3 | 20 | 1.24 | 4.07 |  | 6
30 | COc1ccc(N(C)C(=O)[C@H](Cc2cc(F)cc(F)c2)NC(=O)CN(Cc2ccc(F)cc2)C(=O)Cc2ccc3ccccc3c2)cc1 |  |  |  |  | > 160 | 
31 | COc1ccc(-n2c(SCCN(C)C)nnc2[C@H](Cc2ccccc2)NC(=O)Cc2c(C)[nH]c3ccccc23)cc1 | < 0.04 | 27 | 0.85 | > 22.9 |  | 
32 | COc1ccc(N(C)C(=O)[C@H](Cc2ccccc2)NC(=O)Cn2ccc(NC(=O)c3ccc(Cl)cc3)cc2=O)cc1 |  |  | > 25.5 | > 25.5 | 25.5 | 
33 | COc1ccc(N(C)C(=O)[C@H](Cc2ccccc2)NC(=O)Cn2ccc(NC(=O)c3ccc(Br)cc3)cc2=O)cc1 |  |  | > 23.5 | > 23.5 | 23.5 | 
34 | COc1ccc(N(C)C(=O)[C@H](Cc2cc(F)cc(F)c2)NC(=O)CN(Cc2ccc(F)cc2)C(=O)Cc2c(C)[nH]c3ccccc23)cc1 | < 0.12 | 8 | 2.79 | > 22.6 | 22.6 | 
35 | COc1ccc(N(C)C(=O)[C@H](Cc2cc(F)cc(F)c2)NC(=O)CN2CCN(C(=O)Cc3c[nH]c4ccc(OC)cc34)CC2=O)cc1 |  | < 1 | > 15.9 | > 15.9 | 15.9 | < 1
36 | COc1ccc(N(C)C(=O)[C@H](Cc2cc(F)cc(F)c2)NC(=O)CN(Cc2ccc(C#N)cc2)C(=O)Cc2ccc3ccccc3c2)cc1 | 1.17 |  |  |  | > 189 | > 1
37 | COc1ccc(-n2c(SCc3ccc(B(O)O)cc3)nnc2[C@H](Cc2ccccc2)NC(=O)Cc2c(C)[nH]c3ccccc23)cc1 | < 0.13 | 8 | 2.71 | > 20.8 | 20.8 | 
